Data: ChEMBL document CHEMBL4304739, “Discovery of 3-(Indol-5-yl)-indazole Derivatives as Novel Myeloid Differentiation Protein 2/Toll-like Receptor 4 Antagonists for Treatment of Acute Lung Injury” (J Med Chem, 2019)
Active and inactive are the calls of the source. The calls are words filed in the database; no cut-off is given here.

Assays:
[1] = molecular target: Tyrosine-protein kinase JAK2 (Homo sapiens) (UniProt O60674); assay: Inhibition of wild-type human partial length JAK2 JH1 catalytic domain (A829 to G1132 residues) expressed in mammalian expression system at 1 uM by Kinomescan method
How it was run: (§1)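 Binding-competition screen on the KINOMEscan platform, run by the provider, with the test compound at 1 μM. Readout is percent of control: (test signal − positive control signal)/(negative control signal − positive control signal) × 100. The DMSO negative control is set as 100% Ctrl and a control compound as 0% Ctrl. Lower values mean stronger hits.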

[2] = molecular target: Bone morphogenetic protein receptor type-2 (Homo sapiens) (UniProt Q13873); assay: Inhibition of wild-type human partial length BMPR2 (R179 to Q526 residues) expressed in mammalian expression system at 1 uM by Kinomescan method; how it was run: as §1
[3] = molecular target: Phosphatidylinositol 4-phosphate 3-kinase C2 domain-containing subunit beta (Homo sapiens) (UniProt O00750); assay: Inhibition of wild-type human partial length PIK3C2B (M1 to L1634 residues) expressed in mammalian expression system at 1 uM by Kinomescan method; how it was run: as §1
[4] = molecular target: Serine/threonine-protein kinase 32C (Homo sapiens) (UniProt Q86UX6); assay: Inhibition of wild-type human partial length YANK3 (M68 to G486 residues) expressed in bacterial expression system at 1 uM by Kinomescan method
How it was run: (§2)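 Single-concentration screen at 1 μM on the KINOMEscan panel (98 kinases), run by the platform provider. Results are given as percent of control: % Ctrl = [(test signal − positive control signal)/(negative control signal − positive control signal)] × 100. DMSO serves as negative control (100% Ctrl) and a control compound as positive control (0% Ctrl). Lower values mean stronger binding hits.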

[5] = molecular target: Cyclin-dependent kinase 7 (Homo sapiens) (UniProt P50613); assay: Inhibition of wild-type human full length CDK7 (M1 to L344 residues) expressed in mammalian expression system at 1 uM by Kinomescan method
How it was run: (§3)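 KINOMEscan competition binding screen at 1 μM compound. Results reported as % of control = (test − positive control)/(DMSO negative control − positive control) × 100, where lower values mean stronger hits.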

[6] = molecular target: Cyclin-dependent kinase 16 (Homo sapiens) (UniProt Q00536); assay: Inhibition of wild-type human partial length PCTK1 (G160 to A474 residues) expressed in mammalian expression system at 1 uM by Kinomescan method; how it was run: as §1
[7] = molecular target: Vascular endothelial growth factor receptor 2 (Homo sapiens) (UniProt P35968); assay: Inhibition of wild-type human partial length VEGFR2 (R787 to P1253 residues) expressed in mammalian expression system at 1 uM by Kinomescan method; how it was run: as §2
[8] = molecular target: Cyclin-dependent kinase 19 (Homo sapiens) (UniProt Q9BWU1); assay: Inhibition of wild-type human partial length CDK11 (M1 to N360 residues) expressed in bacterial expression system at 1 uM by Kinomescan method; how it was run: as §1
[9] = molecular target: Mitogen-activated protein kinase kinase kinase 4 (Homo sapiens) (UniProt Q9Y6R4); assay: Inhibition of wild-type human partial length MAP3K4 (G1319 to E1608 residues) expressed in bacterial expression system at 1 uM by Kinomescan method; how it was run: as §1
[10] = molecular target: Proto-oncogene tyrosine-protein kinase Src (Homo sapiens) (UniProt P12931); assay: Inhibition of wild-type human partial length SRC (L240 to L536 residues) expressed in bacterial expression system at 1 uM by Kinomescan method; how it was run: as §2
[11] = molecular target: Serine/threonine-protein kinase PLK4 (Homo sapiens) (UniProt O00444); assay: Inhibition of wild-type human partial length PLK4 (M1 to S273 residues) expressed in mammalian expression system at 1 uM by Kinomescan method; how it was run: as §1
[12] = molecular target: Mast/stem cell growth factor receptor Kit (Homo sapiens) (UniProt P10721); assay: Inhibition of wild-type human partial length KIT (I571 to D952 residues) expressed in bacterial expression system at 1 uM by Kinomescan method
How it was run: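 KINOMEscan competition binding panel (98 kinases) run by the provider, compound screened once at 1 μM. Read-out is percent of control: [(test signal − positive control signal)/(negative control signal − positive control signal)] × 100. DMSO negative control sets 100% Ctrl and a control compound sets 0% Ctrl; lower values mean stronger hits.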

[13] = molecular target: Rho-associated protein kinase 2 (Homo sapiens) (UniProt O75116); assay: Inhibition of wild-type human partial length ROCK2 (M1 to T431 residues) expressed in mammalian expression system at 1 uM by Kinomescan method; how it was run: as §1
[14] = test system: Serine/threonine-protein kinase B-raf (Homo sapiens), P15056 [V600E]; assay: Inhibition of human partial length BRAF V600E mutant (S429 to E741 residues) expressed in mammalian expression system at 1 uM by Kinomescan method; how it was run: as §3
[15] = molecular target: MAP kinase-interacting serine/threonine-protein kinase 1 (Homo sapiens) (UniProt Q9BUB5); assay: Inhibition of wild-type human full length MKNK1 (M1 to L424 residues) expressed in mammalian expression system at 1 uM by Kinomescan method; how it was run: as §3
[16] = test system: Peritoneal macrophage; assay: Cytotoxicity against ICR mouse peritoneal macrophages assessed as reduction in cell viability at 10 uM measured after 24 hrs by MTT assay; format: cell-based
How it was run: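 Peritoneal macrophages from ICR mice, 2.0×10^4 cells/well in DMEM with 10% FBS. Cells exposed to compound for 24 h, then MTT (5 mg/ml in 0.9% NaCl) added for 4 h at 37 °C in 5% CO2. Absorbance read at 490 nm; final DMSO 0.1%.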

[17] = molecular target: Inhibitor of nuclear factor kappa-B kinase subunit beta (Homo sapiens) (UniProt O14920); assay: Inhibition of wild-type human full length IKK-beta (M1 to S756 residues) expressed in mammalian expression system at 1 uM by Kinomescan method; how it was run: as §3
[18] = molecular target: Insulin-like growth factor 1 receptor (Homo sapiens) (UniProt P08069); assay: Inhibition of wild-type human partial length IGF1R (L972 to D1294 residues) expressed in bacterial expression system at 1 uM by Kinomescan method; how it was run: as §1
[19] = molecular target: cAMP-dependent protein kinase catalytic subunit alpha (Homo sapiens) (UniProt P17612); assay: Inhibition of wild-type human partial length PKAC-alpha (G10 to F351 residues) expressed in bacterial expression system at 1 uM by Kinomescan method; how it was run: as §1
[20] = molecular target: MAP kinase-activated protein kinase 2 (Homo sapiens) (UniProt P49137); assay: Inhibition of wild-type human partial length MAPKAPK2 (V48 to D345 residues) expressed in bacterial expression system at 1 uM by Kinomescan method; how it was run: as §1
[21] = molecular target: Cyclin-dependent kinase 3 (Homo sapiens) (UniProt Q00526); assay: Inhibition of wild-type human full length CDK3 (M1 to H305 residues) expressed in bacterial expression system at 1 uM by Kinomescan method; how it was run: as §3
[22] = molecular target: Ribosomal protein S6 kinase alpha-3 (Homo sapiens) (UniProt P51812); assay: Inhibition of wild-type human partial length N-terminal RSK2 kinase domain 1 (M1 to D394 residues) expressed in mammalian expression system at 1 uM by Kinomescan method; how it was run: as §1
[23] = molecular target: Proto-oncogene tyrosine-protein kinase receptor Ret (Homo sapiens) (UniProt P07949); assay: Inhibition of wild-type human partial length RET (E713 to D1014 residues) expressed in bacterial expression system at 1 uM by Kinomescan method; how it was run: as §1

Chain of Ribosomal protein S6 kinase alpha-3 (Homo sapiens) (P51812 whole entry, the tested form may be a part): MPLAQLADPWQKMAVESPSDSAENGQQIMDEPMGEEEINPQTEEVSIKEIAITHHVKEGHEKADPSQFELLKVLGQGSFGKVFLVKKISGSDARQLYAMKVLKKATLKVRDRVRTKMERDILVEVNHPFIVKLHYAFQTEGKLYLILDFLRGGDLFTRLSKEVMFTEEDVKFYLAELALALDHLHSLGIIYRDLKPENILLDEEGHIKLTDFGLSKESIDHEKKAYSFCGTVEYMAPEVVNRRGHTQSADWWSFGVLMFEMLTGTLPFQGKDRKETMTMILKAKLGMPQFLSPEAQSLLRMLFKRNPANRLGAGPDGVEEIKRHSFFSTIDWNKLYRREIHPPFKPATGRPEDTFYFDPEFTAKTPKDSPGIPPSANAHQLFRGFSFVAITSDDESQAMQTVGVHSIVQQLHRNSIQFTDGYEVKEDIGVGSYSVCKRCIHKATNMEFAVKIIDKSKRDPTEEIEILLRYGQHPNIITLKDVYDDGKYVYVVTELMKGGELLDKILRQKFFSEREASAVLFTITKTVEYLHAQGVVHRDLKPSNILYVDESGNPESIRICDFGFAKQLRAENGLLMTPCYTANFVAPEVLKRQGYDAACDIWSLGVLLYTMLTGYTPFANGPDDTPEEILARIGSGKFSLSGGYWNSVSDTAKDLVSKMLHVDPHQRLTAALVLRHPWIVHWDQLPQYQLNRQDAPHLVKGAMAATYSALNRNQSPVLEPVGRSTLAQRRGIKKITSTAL
Chain of Mast/stem cell growth factor receptor Kit (Homo sapiens) (P10721 whole entry, the tested form may be a part): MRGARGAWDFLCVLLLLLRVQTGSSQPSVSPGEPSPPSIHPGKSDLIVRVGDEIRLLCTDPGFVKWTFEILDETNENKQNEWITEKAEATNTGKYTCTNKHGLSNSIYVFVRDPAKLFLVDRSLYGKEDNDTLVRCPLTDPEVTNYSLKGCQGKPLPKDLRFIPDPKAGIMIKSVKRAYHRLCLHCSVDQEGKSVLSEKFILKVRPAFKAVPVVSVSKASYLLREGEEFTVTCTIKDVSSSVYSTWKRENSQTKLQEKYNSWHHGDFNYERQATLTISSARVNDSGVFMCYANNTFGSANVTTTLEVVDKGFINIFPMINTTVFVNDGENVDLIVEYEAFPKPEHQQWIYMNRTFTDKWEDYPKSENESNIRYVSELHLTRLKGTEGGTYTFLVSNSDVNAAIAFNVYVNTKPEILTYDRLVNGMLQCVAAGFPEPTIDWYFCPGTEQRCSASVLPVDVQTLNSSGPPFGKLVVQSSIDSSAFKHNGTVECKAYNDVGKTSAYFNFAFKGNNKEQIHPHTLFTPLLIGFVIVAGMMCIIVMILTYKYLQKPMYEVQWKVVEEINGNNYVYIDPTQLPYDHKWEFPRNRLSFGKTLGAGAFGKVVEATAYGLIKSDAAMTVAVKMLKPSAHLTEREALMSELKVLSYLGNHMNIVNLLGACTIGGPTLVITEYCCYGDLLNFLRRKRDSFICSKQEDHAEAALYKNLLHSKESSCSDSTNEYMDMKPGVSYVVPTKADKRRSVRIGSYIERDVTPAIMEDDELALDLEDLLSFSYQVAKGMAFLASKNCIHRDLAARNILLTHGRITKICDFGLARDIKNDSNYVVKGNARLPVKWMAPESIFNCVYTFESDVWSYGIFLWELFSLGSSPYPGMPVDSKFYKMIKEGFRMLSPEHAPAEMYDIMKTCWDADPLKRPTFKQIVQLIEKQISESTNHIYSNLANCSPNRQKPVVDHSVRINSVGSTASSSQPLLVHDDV
Chain of MAP kinase-activated protein kinase 2 (Homo sapiens) (P49137 whole entry, looked up, the tested form may be a part): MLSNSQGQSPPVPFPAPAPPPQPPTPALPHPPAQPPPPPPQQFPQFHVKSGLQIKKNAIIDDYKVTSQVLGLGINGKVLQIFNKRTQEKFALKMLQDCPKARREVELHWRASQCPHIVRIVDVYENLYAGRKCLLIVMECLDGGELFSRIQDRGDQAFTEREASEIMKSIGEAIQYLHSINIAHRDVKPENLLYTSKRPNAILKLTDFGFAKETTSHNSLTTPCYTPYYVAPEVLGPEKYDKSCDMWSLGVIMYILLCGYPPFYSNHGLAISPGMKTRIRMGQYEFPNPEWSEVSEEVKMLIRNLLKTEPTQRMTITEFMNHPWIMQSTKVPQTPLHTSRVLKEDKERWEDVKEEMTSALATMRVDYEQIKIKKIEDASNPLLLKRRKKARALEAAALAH
Chain of Cyclin-dependent kinase 7 (Homo sapiens) (P50613 whole entry, the tested form may be a part): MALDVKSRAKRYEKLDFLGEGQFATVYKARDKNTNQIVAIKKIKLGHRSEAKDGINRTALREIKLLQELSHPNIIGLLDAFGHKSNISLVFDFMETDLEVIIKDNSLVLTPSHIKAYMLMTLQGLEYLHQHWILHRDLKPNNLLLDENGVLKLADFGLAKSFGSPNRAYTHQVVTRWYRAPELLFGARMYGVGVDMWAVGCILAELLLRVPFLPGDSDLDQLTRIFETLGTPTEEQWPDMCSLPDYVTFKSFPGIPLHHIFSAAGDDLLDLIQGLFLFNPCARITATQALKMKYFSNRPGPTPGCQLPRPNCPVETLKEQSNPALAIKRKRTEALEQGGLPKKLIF
Chain of Rho-associated protein kinase 2 (Homo sapiens) (O75116 whole entry, looked up, the tested form may be a part): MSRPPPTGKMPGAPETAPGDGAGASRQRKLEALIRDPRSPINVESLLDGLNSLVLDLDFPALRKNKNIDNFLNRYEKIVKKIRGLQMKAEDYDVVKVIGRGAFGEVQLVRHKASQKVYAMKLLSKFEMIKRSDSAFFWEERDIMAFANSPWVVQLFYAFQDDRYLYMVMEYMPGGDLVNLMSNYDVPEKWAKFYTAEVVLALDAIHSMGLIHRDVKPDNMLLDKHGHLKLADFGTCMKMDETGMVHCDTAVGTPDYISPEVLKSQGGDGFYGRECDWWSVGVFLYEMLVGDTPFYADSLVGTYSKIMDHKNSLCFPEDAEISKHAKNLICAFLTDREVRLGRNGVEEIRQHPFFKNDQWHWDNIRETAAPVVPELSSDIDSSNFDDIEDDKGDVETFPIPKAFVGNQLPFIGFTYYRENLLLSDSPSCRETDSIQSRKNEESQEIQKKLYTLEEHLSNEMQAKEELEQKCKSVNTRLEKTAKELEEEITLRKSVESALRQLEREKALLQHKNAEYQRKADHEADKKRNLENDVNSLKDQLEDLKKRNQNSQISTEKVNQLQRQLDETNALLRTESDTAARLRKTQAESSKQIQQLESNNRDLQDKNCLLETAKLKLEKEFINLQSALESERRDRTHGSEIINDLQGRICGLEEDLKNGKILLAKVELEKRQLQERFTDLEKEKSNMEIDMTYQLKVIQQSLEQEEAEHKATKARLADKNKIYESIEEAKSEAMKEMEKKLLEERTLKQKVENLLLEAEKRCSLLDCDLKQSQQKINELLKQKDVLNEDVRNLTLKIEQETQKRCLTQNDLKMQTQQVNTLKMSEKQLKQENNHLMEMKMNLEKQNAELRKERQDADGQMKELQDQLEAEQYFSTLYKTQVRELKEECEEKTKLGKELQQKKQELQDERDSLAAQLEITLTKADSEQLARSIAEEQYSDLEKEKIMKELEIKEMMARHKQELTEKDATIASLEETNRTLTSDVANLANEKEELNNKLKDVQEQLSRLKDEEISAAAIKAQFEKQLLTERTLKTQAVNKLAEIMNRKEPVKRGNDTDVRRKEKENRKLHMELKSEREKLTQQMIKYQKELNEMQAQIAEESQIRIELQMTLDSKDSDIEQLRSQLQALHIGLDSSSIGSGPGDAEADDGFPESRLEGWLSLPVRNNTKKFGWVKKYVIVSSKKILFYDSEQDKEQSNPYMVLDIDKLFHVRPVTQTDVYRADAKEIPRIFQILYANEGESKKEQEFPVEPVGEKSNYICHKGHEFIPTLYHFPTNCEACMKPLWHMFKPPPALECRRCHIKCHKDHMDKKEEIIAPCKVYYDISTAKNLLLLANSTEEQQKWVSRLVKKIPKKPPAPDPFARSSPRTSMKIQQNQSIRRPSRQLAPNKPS
Chain of MAP kinase-interacting serine/threonine-protein kinase 1 (Homo sapiens) (Q9BUB5 whole entry, looked up, the tested form may be a part): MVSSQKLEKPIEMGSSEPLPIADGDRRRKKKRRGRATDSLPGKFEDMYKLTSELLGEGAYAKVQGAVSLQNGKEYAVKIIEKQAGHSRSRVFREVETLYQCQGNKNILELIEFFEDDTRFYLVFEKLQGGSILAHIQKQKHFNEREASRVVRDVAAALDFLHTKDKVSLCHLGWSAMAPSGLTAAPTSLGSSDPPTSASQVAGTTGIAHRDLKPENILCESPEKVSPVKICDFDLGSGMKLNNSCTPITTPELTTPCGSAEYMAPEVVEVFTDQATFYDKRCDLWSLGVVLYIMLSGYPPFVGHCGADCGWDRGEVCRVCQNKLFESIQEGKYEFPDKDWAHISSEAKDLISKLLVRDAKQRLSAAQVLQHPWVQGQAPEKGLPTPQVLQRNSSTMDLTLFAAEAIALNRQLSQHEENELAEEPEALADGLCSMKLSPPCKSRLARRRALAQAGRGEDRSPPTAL
Chain of Cyclin-dependent kinase 19 (Homo sapiens) (Q9BWU1 whole entry, the tested form may be a part): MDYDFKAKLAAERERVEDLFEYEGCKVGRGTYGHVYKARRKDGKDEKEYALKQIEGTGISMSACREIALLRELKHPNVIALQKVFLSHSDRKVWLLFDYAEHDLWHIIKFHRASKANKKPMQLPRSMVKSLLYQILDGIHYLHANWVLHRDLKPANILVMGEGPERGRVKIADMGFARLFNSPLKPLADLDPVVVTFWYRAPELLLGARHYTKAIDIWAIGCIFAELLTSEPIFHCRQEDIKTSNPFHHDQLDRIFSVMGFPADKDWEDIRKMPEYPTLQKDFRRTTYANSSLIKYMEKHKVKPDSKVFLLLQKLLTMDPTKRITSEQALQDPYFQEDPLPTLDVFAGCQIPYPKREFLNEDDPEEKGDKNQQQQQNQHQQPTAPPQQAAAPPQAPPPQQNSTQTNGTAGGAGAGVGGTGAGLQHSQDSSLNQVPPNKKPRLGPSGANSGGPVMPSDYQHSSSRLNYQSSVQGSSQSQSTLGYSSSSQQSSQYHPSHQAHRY

`O=C(Nc1ccc2[nH]nc(-c3ccc4[nH]ccc4c3)c2c1)c1c(Cl)cccc1Cl` was tested, and the inhibition [1] was “inactive”, the inhibition [2] was “inactive” and the inhibition [3] was “inactive”. The inhibition [4] was “inactive”, the inhibition [5] was “inactive” and the inhibition [6] was “inactive”. For the same compound, the inhibition [7] was “inactive”, the inhibition [8] was “inactive” and the inhibition [9] was “inactive”. For the same compound, the inhibition [10] was “inactive”, the inhibition [11] was “inactive” and the inhibition [12] was “inactive”. For the same compound, the inhibition [13] was “inactive”, the inhibition [14] was “inactive” and the inhibition [15] was “inactive”. The Activity [16] was “Non-Toxic”, the inhibition [17] was “inactive” and the inhibition [18] was “inactive”. For the same compound, the inhibition [19] was “inactive”, the inhibition [20] was “inactive” and the inhibition [21] was “inactive”. For the same compound, the inhibition [22] was “inactive” and the inhibition [23] was “inactive”.
